In ChEMBL document CHEMBL1127011, “Structure-activity relationship of glycine betaine analogs on osmotolerance of enteric bacteria” (1993):

Columns and labels:
Assay type in all cases: functional
[1] = tested on: Escherichia coli; assay: Maximum NaCl molar concentration that showed 50% bacterial growth in Escherichia coli ATCC 25922 at minimum media (MM)
Procedure, shortened: (§1)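 Single colony from MacConkey agar subcultured overnight in minimal medium at 37 °C. Inoculum: 1:200 dilution of 0.5 McFarland standard (~5 × 10^5 cfu/mL final) into minimal medium with NaCl 0.1–1 M in 0.1 M steps. Test compound 0.1 mM, alone or with GB or Chol 0.1 mM. OD600 read at 48 h. Endpoint is highest NaCl giving ≥50% growth versus full-growth tubes. Mean of three ±SD.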

[2] = tested on: Escherichia coli; assay: Maximum NaCl molar concentration that showed 50% bacterial growth in Escherichia coli K10 at MM+0.1 mmol GB (Glycine Betaine); procedure, shortened: as §1
[3] = tested on: Escherichia coli; assay: Maximum NaCl molar concentration that showed 50% bacterial growth in Escherichia coli 31 at minimum media (MM); procedure, shortened: as §1
[4] = tested on: Escherichia coli; assay: Maximum NaCl molar concentration that showed 50% bacterial growth in Escherichia coli 31 at MM+0.1 mmol GB (Glycine Betaine); procedure, shortened: as §1
[5] = tested on: Escherichia coli; assay: Maximum NaCl molar concentration that showed 50% bacterial growth in Escherichia coli ATCC 25922 at MM+0.1 mmol GB (Glycine Betaine); procedure, shortened: as §1
[6] = tested on: Escherichia coli; assay: Maximum NaCl molar concentration that showed 50% bacterial growth in Escherichia coli K10 at minimum media (MM); procedure, shortened: as §1
[7] = tested on: Escherichia coli; assay: Maximum NaCl molar concentration that showed 50% bacterial growth in Escherichia coli ATCC 25922 at MM+0.1 mmol Choline; procedure, shortened: as §1
[8] = tested on: Escherichia coli; assay: Maximum NaCl molar concentration that showed 50% bacterial growth in Escherichia coli 31 at MM+0.1 mmol Choline; procedure, shortened: as §1
[9] = tested on: Escherichia coli; assay: Maximum NaCl molar concentration that showed 50% bacterial growth in Escherichia coli K10 at MM+0.1 mmol Choline; procedure, shortened: as §1

Row | Structure (SMILES) | Max salt tolerance [1] | Max salt tolerance [2] | Max salt tolerance [3] | Max salt tolerance [4] | Max salt tolerance [5] | Max salt tolerance [6] | Max salt tolerance [7] | Max salt tolerance [8] | Max salt tolerance [9]
1 | C[N+](C)(C)CC(=O)Nc1ccc(S(N)(=O)=O)cc1.[Cl-] | 0.5 | 0.9 | 0.73 | 0.9 | 0.83 | 0.56 | 0.8 | 0.9 | 0.86
2 | C[N+]1(CS(=O)(=O)[O-])CCCC1 | 0.13 | 0.97 | 0.7 | 0.93 | 0.87 | 0.5 | 0.2 | 0.86 | 0.6
3 | C[N+](C)(C)CC(=O)[N-]S(=O)(=O)c1ccccc1 | 0.5 | 0.9 | 0.73 | 0.9 | 0.83 | 0.56 | 0.8 | 0.9 | 0.86
4 | C[N+]1(CS(=O)(=O)[O-])CCCCC1 | 0.13 | 0.9 | 0.43 | 0.93 | 0.86 | 0.35 | 0.2 | 0.88 | 0.5
5 | C[N+](C)(C)CC(=O)NS(=O)(=O)c1ccc(N)cc1.[Cl-] | 0.5 | 0.9 | 0.73 | 0.9 | 0.83 | 0.56 | 0.8 | 0.9 | 0.86
6 | Br.C[N+](C)(C)CC(=O)[N-]S(=O)(=O)c1ccc(NC(=O)CBr)cc1 | 0.1 | 0.86 | 0.63 | 0.9 | 0.86 | 0.3 | 0.8 | 0.8 | 0.8
7 | C[N+](C)(C)CS(=O)(=O)[O-] | 0.27 | 0.93 | 0.83 | 0.9 | 0.86 | 0.83 | 0.33 | 0.9 | 0.9
8 | C[N+](C)(C)CC(=O)[N-]S(=O)(=O)c1ccc(NC(=O)CCl)cc1 | 0.1 | 0.86 | 0.63 | 0.9 | 0.86 | 0.3 | 0.8 | 0.8 | 0.8
9 | C[N+](C)(C)CC(=O)Nc1ccc(S(=O)(=O)NC(=O)C[N+](C)(C)C)cc1.[Cl-].[Cl-] | 0.5 | 0.9 | 0.73 | 0.9 | 0.83 | 0.56 | 0.8 | 0.9 | 0.86
10 | C[N+](C)(C)CP(=O)([O-])O [HYDROGEN (TRIMETHYLAMMONIO)METHYLPHOSPHONATE] | 0.33 | 0.87 | 0.6 | 0.9 | 0.8 | 0.4 | 0.77 | 0.83 | 0.77
11 | C[N+]1(CS(=O)(=O)[O-])CCOCC1 | 0.2 | 0.97 | 0.77 | 0.97 | 0.83 | 0.63 | 0.23 | 0.9 | 0.87
12 | C[N+](C)(C)CC(=O)[N-]S(=O)(=O)c1ccc(NC(=O)CI)cc1 | 0.1 | 0.86 | 0.63 | 0.9 | 0.86 | 0.3 | 0.8 | 0.8 | 0.8
13 | CCC(=O)Nc1ccc(S(=O)(=O)[N-]C(=O)C[N+](C)(C)C)cc1 | 0.4 | 0.9 | 0.7 | 0.9 | 0.86 | 0.57 | 0.8 | 0.8 | 0.83
14 | CC(=O)Nc1ccc(S(=O)(=O)[N-]C(=O)C[N+](C)(C)C)cc1 | 0.4 | 0.9 | 0.7 | 0.9 | 0.86 | 0.57 | 0.8 | 0.8 | 0.83
